Experimental findings from BindingDB's records for doi:10.1016/j.ejmech.2011.01.008 (University of Lisbon, 2011) are described below.

One test deals with T1, Falcipain 2 (Plasmodium falciparum, UniProt Q9N6S8).
T1 sequence (Q9N6S8 whole entry): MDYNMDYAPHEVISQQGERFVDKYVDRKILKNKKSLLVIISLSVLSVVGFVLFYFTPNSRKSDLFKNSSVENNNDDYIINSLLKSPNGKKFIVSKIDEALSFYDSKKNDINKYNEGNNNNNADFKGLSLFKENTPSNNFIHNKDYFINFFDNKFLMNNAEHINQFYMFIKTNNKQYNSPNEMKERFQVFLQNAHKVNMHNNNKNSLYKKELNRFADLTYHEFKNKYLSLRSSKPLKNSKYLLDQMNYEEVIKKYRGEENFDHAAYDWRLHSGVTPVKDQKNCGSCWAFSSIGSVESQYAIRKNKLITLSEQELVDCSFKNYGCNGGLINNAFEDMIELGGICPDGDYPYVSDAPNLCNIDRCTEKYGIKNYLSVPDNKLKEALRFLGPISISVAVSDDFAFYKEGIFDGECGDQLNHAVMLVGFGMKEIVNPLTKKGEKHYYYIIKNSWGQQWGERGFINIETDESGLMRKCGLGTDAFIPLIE
Description: Inhibition of Plasmodium falciparum falcipain 2 incubated with compound for 10 mins before addition of 25 uM Z-Leu-Arg-AMC substrate by fluorescence spectrophotometry. In short, it runs like this: (§1)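 Run at 25 °C in 100 mM sodium acetate pH 6.0 with 5 mM DTT and 0.75% DMSO. Enzyme was preincubated 10 min with compound diluted from DMSO, then Z-Leu-Arg-AMC was added and fluorescence was read immediately. Eight inhibitor concentrations were made by fivefold serial dilution. IC50 was fitted to percent inhibition versus a no-inhibitor control against log concentration.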
The IC50 is the concentration that inhibits the measured activity by half. Turning to `O=C1Nc2ccccc2C1C=Nc1ccccc1` (stereo not drawn) [3-((phenylamino)methylene)indolin-2-one], the IC50 was over 50 µM.
In the case of `CN1C(=O)C(C=NCCCNc2ccnc3cc(Cl)ccc23)c2ccccc21` (stereo not drawn) [(Z/E)-3-((3-(7-chloroquinolin-4-ylamino)propylamino)methylene)-1-methylindolin-2-one], the IC50 is over 50 µM.
Same read-out and setting: the same measure for `O=C1Nc2ccccc2C1C=NCCCNc1ccnc2cc(Cl)ccc12` (stereo not drawn) [(Z/E)-3-((3-(7-chloroquinolin-4-ylamino)propylamino)methylene)indolin-2-one]: over 50 µM; for `O=C1Nc2ccc(Cl)cc2C1C=NCCCNc1ccnc2cc(Cl)ccc12` (stereo not drawn) [(Z/E)-5-chloro-3-((3-(7-chloroquinolin-4-ylamino)propylamino)methylene)indolin-2-one]: over 50 µM.
Still for that read-out and setting: then `O=C1Nc2cc(Cl)ccc2C1C=NCCCNc1ccnc2cc(Cl)ccc12` (stereo not drawn) [(Z/E)-6-chloro-3-((3-(7-chloroquinolin-4-ylamino)propylamino)methylene)indolin-2-one], with over 50 µM.
For `O=C1Nc2c(Cl)cccc2C1C=NCCCNc1ccnc2cc(Cl)ccc12` (stereo not drawn) [(Z/E)-7-chloro-3-((3-(7-chloroquinolin-4-ylamino)propylamino)methylene)indolin-2-one], the IC50 is over 50 µM.
On the same count and under the same terms, then `CC(C)CCNC(=O)[C@H](CC(C)C)N=CC1C(=O)N(C)c2ccccc21` (stereo partly drawn) [(Z/E)-(S)-N-isopentyl-4-methyl-2-((1-methyl-2-oxoindolin-3-ylidene)methylamino)pentanamide], with over 50 µM.
Still for that read-out and setting: the same measure for `CC(C)CCNC(=O)[C@H](CC(C)C)N=CC1C(=O)Nc2ccccc21` (stereo partly drawn) [(Z/E)-(S)-N-isopentyl-4-methyl-2-((2-oxoindolin-3-ylidene)methylamino)pentanamide]: over 50 µM.
As for `CCOC(=O)[C@H](Cc1ccccc1)N=CC1C(=O)Nc2ccccc21` (stereo partly drawn) [(Z/E)-(S)-ethyl 2-((2-oxoindolin-3-ylidene)methylamino)-3-phenylpropanoate], the IC50 was over 50 µM.
Same read-out and setting: the same measure for `CC(C)CCNC(=O)CN=CC1C(=O)Nc2ccccc21` (stereo not drawn) [(Z/E)-N-isopentyl-2-((2-oxoindolin-3-ylidene)methylamino)acetamide]: over 50 µM; for `CCOC(=O)CN=CC1C(=O)Nc2ccccc21` (stereo not drawn) [(Z/E)-ethyl 2-((2-oxoindolin-3-ylidene)methylamino)acetate]: over 50 µM.

The target in a further test is Cysteine protease falcipain-3 (Plasmodium falciparum, UniProt Q9NAW4). Description: Inhibition of Plasmodium falciparum falcipain 3 incubated with compound for 10 mins before addition of 25 uM Z-Leu-Arg-AMC substrate by fluorescence spectrophotometry. In short, it runs like this: as §1
Cysteine protease falcipain-3, sequence (Q9NAW4 1-492): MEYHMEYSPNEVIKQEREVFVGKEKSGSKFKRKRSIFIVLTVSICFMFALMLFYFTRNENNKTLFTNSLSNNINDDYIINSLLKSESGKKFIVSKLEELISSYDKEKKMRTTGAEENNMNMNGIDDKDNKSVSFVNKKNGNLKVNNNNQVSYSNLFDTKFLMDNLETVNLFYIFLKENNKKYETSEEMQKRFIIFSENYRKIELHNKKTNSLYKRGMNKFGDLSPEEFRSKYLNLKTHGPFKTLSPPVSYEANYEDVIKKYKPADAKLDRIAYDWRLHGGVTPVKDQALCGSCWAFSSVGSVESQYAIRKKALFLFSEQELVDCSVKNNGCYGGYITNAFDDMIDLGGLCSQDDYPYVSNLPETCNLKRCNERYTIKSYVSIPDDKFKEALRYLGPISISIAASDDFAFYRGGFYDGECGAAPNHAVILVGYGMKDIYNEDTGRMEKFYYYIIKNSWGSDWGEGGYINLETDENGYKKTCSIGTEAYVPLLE
With `CC(C)CCNC(=O)[C@H](Cc1ccccc1)N=CC1C(=O)Nc2ccc(Cl)cc21` (stereo partly drawn) [(Z/E)-(S)-2-((5-chloro-2-oxoindolin-3-ylidene)methylamino)-N-isopentyl-3-phenylpropanamide], the IC50 is over 50 µM.
On the same count and under the same terms, the same measure for `CC(C)CCNC(=O)[C@H](CC(C)C)N=CC1C(=O)Nc2ccc(Cl)cc21` (stereo partly drawn) [(Z/E)-(S)-2-((5-chloro-2-oxoindolin-3-ylidene)methylamino)-N-isopentyl-4-methylpentanamide]: over 50 µM; for `CC(C)CCNC(=O)[C@H](CCc1ccccc1)N=CC1C(=O)Nc2c(Cl)cccc21` (stereo partly drawn) [(Z/E)-(S)-2-((7-chloro-2-oxoindolin-3-ylidene)methylamino)-N-isopentyl-4-phenylbutanamide]: over 50 µM; for `CC(C)CCNC(=O)[C@H](CCc1ccccc1)N=CC1C(=O)Nc2ccccc21` (stereo partly drawn) [(Z/E)-(S)-N-isopentyl-2-((2-oxoindolin-3-ylidene)methylamino)-4-phenylbutanamide]: over 50 µM.
Still for that read-out and setting: the same measure for `CC(C)CCNC(=O)[C@H](CC(C)C)N=CC1C(=O)N(C)c2ccccc21` (stereo partly drawn) [(Z/E)-(S)-N-isopentyl-4-methyl-2-((1-methyl-2-oxoindolin-3-ylidene)methylamino)pentanamide]: over 50 µM; for `CC(C)CCNC(=O)[C@H](CC(C)C)N=CC1C(=O)Nc2ccccc21` (stereo partly drawn) [(Z/E)-(S)-N-isopentyl-4-methyl-2-((2-oxoindolin-3-ylidene)methylamino)pentanamide]: over 50 µM.
For `CC(C)CCNC(=O)CN=CC1C(=O)Nc2ccccc21` (stereo not drawn) [(Z/E)-N-isopentyl-2-((2-oxoindolin-3-ylidene)methylamino)acetamide], the IC50 is over 50 µM.
